Assay results from ChEMBL document CHEMBL1149113 (J Med Chem, 2004).

Tests used:
[1] = molecular target: T1, B2 bradykinin receptor (Homo sapiens, UniProt P30411); experiment: In vitro inhibitory activity towards human bradykinin receptor B2 expressed in CHO cells using [3H]BK (1.0 nM) as a radioligand; type: cell-based
T1 sequence (P30411 whole entry): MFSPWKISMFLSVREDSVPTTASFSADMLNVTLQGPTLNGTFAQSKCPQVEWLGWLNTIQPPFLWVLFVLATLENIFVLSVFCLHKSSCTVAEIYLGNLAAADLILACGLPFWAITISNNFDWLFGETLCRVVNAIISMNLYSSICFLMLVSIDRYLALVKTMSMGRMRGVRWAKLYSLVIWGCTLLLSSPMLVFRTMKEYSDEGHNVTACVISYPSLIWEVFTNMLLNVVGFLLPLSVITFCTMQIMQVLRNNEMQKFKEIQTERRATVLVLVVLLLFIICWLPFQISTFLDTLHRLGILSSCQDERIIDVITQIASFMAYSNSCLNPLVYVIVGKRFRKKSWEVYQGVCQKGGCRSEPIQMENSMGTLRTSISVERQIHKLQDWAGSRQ
In short: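 Stably transfected CHO (dhfr-) cells seeded at 3.0 × 10^4 cells/well, cultured 1 day, then incubated with test compounds for 2 h at 4 °C. Binding buffer was HEPES/N-methyl-D-glucamine pH 7.2 with bacitracin, enalaprilat and BSA. Cells solubilized in SDS/NaOH and counted by scintillation; nonspecific binding with 1 μM unlabeled BK. Run three times.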

[2] = molecular target: T2, B2 bradykinin receptor (Cavia porcellus, UniProt O70526); experiment: In vitro inhibitory activity towards bradykinin receptor B2 using [3H]BK (0.06 nM) as a radioligand in guinea pig ileum membrane preparation; type: cell membranes
T2 sequence (O70526 whole entry): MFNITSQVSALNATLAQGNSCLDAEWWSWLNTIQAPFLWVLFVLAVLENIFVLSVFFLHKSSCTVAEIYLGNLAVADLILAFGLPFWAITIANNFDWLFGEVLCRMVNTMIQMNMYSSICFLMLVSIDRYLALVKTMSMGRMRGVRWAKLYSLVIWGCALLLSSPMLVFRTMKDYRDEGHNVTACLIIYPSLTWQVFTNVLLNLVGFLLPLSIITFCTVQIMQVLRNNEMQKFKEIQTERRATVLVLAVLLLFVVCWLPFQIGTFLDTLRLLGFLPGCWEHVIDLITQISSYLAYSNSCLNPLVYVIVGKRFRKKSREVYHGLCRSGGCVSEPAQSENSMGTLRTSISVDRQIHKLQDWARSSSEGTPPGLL
In short: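 Ileal membranes from male Hartley guinea pigs, prepared in TES/1,10-phenanthroline pH 6.8 with 100000 g pellet. Membranes (0.2 mg protein/mL) incubated with [3H]BK and varying compound concentrations 60 min at room temperature in binding buffer with bacitracin, DTT, captopril, BSA. Filter harvest, scintillation counting; nonspecific with 1 μM BK. IC50 as mean of ≥3 determinations.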

[3] = test system: Cavia porcellus; experiment: Compound was evaluated for percentage inhibition against BK-induced bronchoconstriction in anesthetized guinea pig, intravenously at a concentration of 1 mg/kg; type: functional; settings: route intravenous
In short: (§1)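 Male Hartley guinea pigs (470-750 g), fasted overnight, pentobarbital 30 mg/kg ip, tracheal and jugular cannulation, ventilated 10 mL/kg at 60 breaths/min; alcuronium 0.5 mg/kg iv, propranolol 10 mg/kg sc. BK 5 μg/kg iv; compound in 5% citric acid iv 25 min later, BK repeated 5 min after drug. Peak insufflation pressure rise (Konzett-Rossler); % inhibition vs vehicle, n=3-4.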

[4] = test system: Cavia porcellus; experiment: Compound was evaluated for percentage inhibition against BK-induced bronchoconstriction in anesthetized guinea pig, intravenously at a concentration of 10 mg/kg; type: functional; settings: route intravenous; in short: as §1

Row | Structure (SMILES) | IC50 [1] [nM] | IC50 [2] [nM] | inhibition in vivo at 1 mg/kg [3] [%] | inhibition in vivo at 10 mg/kg [4] [%]
1 | CNC(=O)c1ccc(/C=C/C(=O)NCC(=O)N(C)c2ccc(Cl)c(COc3cccc4c(N(C)C)cc(C)nc34)c2Cl)cc1 | 3.2 | 1.8 |  | 
2 | Cc1cc(N(C)C)c2cccc(OCc3c(Cl)ccc(N(C)C(=O)CNC(=O)/C=C/c4ccc(C(=O)N(C)C)cc4)c3Cl)c2n1 | 2.1 | 2.9 |  | 
3 | CNC(=O)c1ccc(/C=C/C(=O)NCC(=O)N(C)c2ccc(Cl)c(COc3cccc4c(-n5ccnc5)cc(C)nc34)c2Cl)cc1 | 0.28 | 3.7 |  | 
4 | CNC(=O)c1ccc(/C=C/C(=O)NCC(=O)N(C)c2ccc(Cl)c(COc3cccc4c(-n5cccn5)cc(C)nc34)c2Cl)cc1 | 0.17 | 2.7 |  | 
5 | Cc1cc(-n2ccnc2)c2cccc(OCc3c(Cl)ccc(-n4cccc4CNC(=O)/C=C/c4ccc(C(=O)N(C)C)cc4)c3Cl)c2n1 | 0.26 | 3 | 46 | 
6 | CNC(=O)c1ccc(/C=C/C(=O)NCC(=O)N(C)c2ccc(Cl)c(COc3cccc4c(-n5cncn5)cc(C)nc34)c2Cl)cc1 | 0.23 | 4.4 |  | 
7 | Cc1cc(-n2ccnc2)c2cccc(OCc3c(Cl)ccc(N(C)C(=O)CNC(=O)/C=C/c4ccc(C(=O)N(C)C)cc4)c3Cl)c2n1 | 0.35 | 4.3 |  | 
8 | Cc1cc(-n2ccnn2)c2cccc(OCc3c(Cl)ccc(N(C)C(=O)CNC(=O)/C=C/c4ccc(C(=O)N(C)C)cc4)c3Cl)c2n1 | 0.28 | 9.1 |  | 
9 | Cc1cc(-n2ccnc2)c2cccc(OCc3c(Cl)ccc(N(C)C(=O)CNC(=O)Nc4cccc(C(=O)Nc5ccncc5)c4)c3Cl)c2n1 | 0.23 | 6.6 |  | 56.8
10 | Cc1cc(-n2ccnc2)c2cccc(OCc3c(Cl)ccc(-n4cccc4CNC(=O)/C=C/c4ccc(C(=O)NCc5ccccn5)cc4)c3Cl)c2n1 | 0.43 | 6 |  | 
11 | Cc1cc(-n2cccn2)c2cccc(OCc3c(Cl)ccc(N(C)C(=O)CNC(=O)/C=C/c4ccc(C(=O)N(C)C)cc4)c3Cl)c2n1 | 0.18 | 3.3 |  | 
12 | Cc1cc(-n2ccnc2)c2cccc(OCc3c(Cl)ccc(N(C)C(=O)CNC(=O)/C=C/c4ccc(C(=O)Nc5ccncc5)cc4)c3Cl)c2n1 | 0.42 | 17 |  | 
13 | CNC(=O)c1ccc(/C=C/C(=O)NCC(=O)N(C)c2ccc(C)c(COc3cccc4c(-c5ccccc5)cc(C)nc34)c2C)cc1 | 1 | 3.1 |  | 
14 | N=C(N)NCCC[C@@H](N)C(=O)N[C@@H](CCCNC(=N)N)C(=O)N1CCC[C@H]1C(=O)N1C[C@H](O)C[C@H]1C(=O)NCC(=O)N[C@@H](Cc1cccs1)C(=O)N[C@@H](CO)C(=O)N1Cc2ccccc2C[C@@H]1C(=O)N1[C@H](C(=O)N[C@@H](CCCNC(=N)N)C(=O)O)C[C@@H]2CCCC[C@@H]21 [ICATIBANT] |  |  | 63.4 | 
